Converted amounts (≈) assume the structure as drawn. Starred links: 1 amine or outer side, 2 acyl side, 3 side chain; linkers in the order of their positions; H or OH if unused. Positions of bridges follow the written chain, without caps; N, C: chain ends. Non-standard residues stand in square brackets, D forms with d. Residues, ends and D or L forms follow the SMILES beside them. *: point of attachment. X1 = O=C1C[C@@H](C(=O)[*:2])N([*:1])C[C@H]1CS[C@@H]1CN2CCC1CC2; NMePhe(4-NMe2) = CN[C@@H](Cc1ccc(N(C)C)cc1)C(=O)O; Picolinoyl(3-OH) = O=C(c1ncccc1O)*; Phg = N[C@H](C(=O)O)c1ccccc1; dAbu = CC[C@@H](N)C(=O)O
How the values were obtained:
[1] = tested on: Staphylococcus aureus; assay: Minimum inhibitory concentration against Staphylococcus aureus L613 strain was determined
[2] = tested on: Enterococcus faecalis; assay: Minimum inhibitory concentration against vancomycin sensitive Enterococci faecalis L559 strain was determined; assay type: functional
Method in brief: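 Standard microdilution MIC assay against strain L559, isogenic with L560.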

[3] = tested on: Enterococcus faecium; assay: Minimum inhibitory concentration against vancomycin sensitive Enterococci faecium L568 strain was determined; assay type: functional
Method in brief: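 Standard microdilution assay giving the minimum inhibitory concentration. The test organism is strain L568, which is isogenic with L569.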

[4] = tested on: Enterococcus faecalis; assay: Minimum inhibitory concentration against vancomycin resistant Enterococci faecalis L560 strain was determined; assay type: functional
Method in brief: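 Standard microdilution MIC assay against strain L560, which forms an isogenic pair with L559.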

[5] = tested on: Enterococcus faecium; assay: Minimum inhibitory concentration against vancomycin resistant Enterococci faecium L2215 strain was determined; assay type: functional
Method in brief: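 Standard microdilution MIC assay against strain L2215, a Van-A clinical isolate.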

[6] = Enterococcus faecalis, read-out: MIC
[7] = Enterococcus faecium, read-out: MIC

SMILES | MIC [1] [mg/L] | MIC [2, 6] [mg/L] | MIC [3, 7] [mg/L] | MIC [4, 6] [mg/L] | MIC [5, 7] [mg/L] | MIC [2] [mg/L] | MIC [3] [mg/L] | MIC [4] [mg/L] | MIC [5] [mg/L]
CC(=O)N[C@@H]1[C@H](Oc2c3cc4cc2Oc2ccc(cc2Cl)[C@@H](O[C@@H]2O[C@@H](CO)[C@@H](O)[C@H](O)[C@@H]2NC(C)=O)[C@@H]2NC(=O)[C@H](NC(=O)[C@@H]4NC(=O)[C@H]4NC(=O)[C@@H](Cc5ccc(c(Cl)c5)O3)NC(=O)[C@H](N)c3ccc(O)c(c3)Oc3cc(O)cc4c3)c3ccc(O)c(c3)-c3c(O[C@H]4O[C@H](CO)[C@@H](O)[C@@H](O)[C@@H]4O)cc(O)cc3[C@@H](C(=O)O)NC2=O)O[C@@H](CO)[C@@H](O)[C@@H]1O | 1 (≈ 0.566 µM) | 0.125 (≈ 0.0707 µM) | 0.5 (≈ 0.283 µM) | 64 (≈ 36.2 µM) | > 128 |  |  |  | 
CCCCCCCCCCCNC(=O)N[C@@H](C(=O)O)C1NC(=O)[C@H](Cc2ccccc2)NC(=O)[C@H](N)Cc2ccc(c([N+](=O)[O-])c2)Oc2cc1cc(O)c2OC.Cl (some centres not stated) | > 128 | 128 | 128 | > 128 | > 128 |  |  |  | 
CCCCCCCCCCCC(=O)N[C@@H](C(=O)O)C1NC(=O)[C@H](Cc2ccccc2)NC(=O)[C@H](NC(=O)[C@H](N)CC(C)C)Cc2ccc(c([N+](=O)[O-])c2)Oc2cc1cc(OCc1ccccc1)c2OC.Cl (some centres not stated) | 128 | 8 | 256 | 4 | 16 |  |  |  | 
COC(=O)[C@@H](C1NC(=O)[C@H](Cc2ccccc2)NC(=O)[C@H](NC(=O)[C@H](N)CC(C)C)Cc2ccc(c([N+](=O)[O-])c2)Oc2cc1cc(OC)c2OC)N(C)C.Cl (some centres not stated) | > 128 | 128 | > 128 | 128 |  |  |  |  | 
CCCCCCCCCCCC(=O)N[C@@H](C(=O)O)C1NC(=O)[C@H](Cc2ccccc2)NC(=O)[C@H](NC(=O)[C@H](N)CC(C)C)Cc2ccc(cc2)Oc2cc1cc(O)c2OC.Cl (some centres not stated) | > 128 | 128 | > 128 | 128 |  |  |  |  | 
COc1c(O)cc2cc1Oc1ccc(cc1[N+](=O)[O-])C[C@@H](NC(=O)[C@H](N)CC(C)C)C(=O)N[C@@H](Cc1ccccc1)C(=O)NC2[C@@H](NC(C)=O)C(=O)O.Cl (some centres not stated) | > 1020 | > 1020 | > 1020 |  |  |  |  |  | 
CCCCCCCCCCCNC(=O)N[C@@H](C(=O)O)C1NC(=O)[C@H](Cc2ccccc2)NC(=O)[C@H](NC(=O)[C@H](N)CC(C)C)Cc2ccc(c([N+](=O)[O-])c2)Oc2cc1cc(OC1OC(O)C(O)C(O)C1NC(=O)CCCCCCCCCCC)c2OC.Cl (some centres not stated) | > 256 | 8 | 256 | 8 | 32 |  |  |  | 
CCCCCCCCCCCC(=O)NC1C(Oc2cc3cc(c2OC)Oc2ccc(cc2[N+](=O)[O-])C[C@@H](NC(=O)[C@H](N)CC(C)C)C(=O)N[C@@H](Cc2ccccc2)C(=O)NC3[C@@H](NC(C)=O)C(=O)O)OC(O)C(O)C1O.Cl (some centres not stated) | > 1020 | 64 | > 1020 | 64 | 1020 |  |  |  | 
COC(=O)[C@H](N)C1NC(=O)[C@H](Cc2ccccc2)NC(=O)[C@H](NC(=O)[C@H](N)CC(C)C)Cc2ccc(c([N+](=O)[O-])c2)Oc2cc1cc(O)c2OC.Cl (some centres not stated) | > 1020 | 512 | > 1020 | 512 |  |  |  |  | 
CCCCCCCCCCCC(=O)N[C@@H](C(=O)O)C1NC(=O)[C@H](Cc2ccccc2)NC(=O)[C@H](NC(=O)[C@H](N)CC(C)C)Cc2ccc(c([N+](=O)[O-])c2)Oc2cc1cc(O)c2OC.Cl (stereo in doubt; 2d) | 64 | 4 | 128 | 4 | 8 |  |  |  | 
CCCCCCCCCCCC(=O)N[C@@H](C(=O)O)C1NC(=O)[C@H](Cc2ccccc2)NC(=O)[C@H](NC(=O)[C@H](N)CC(C)C)Cc2ccc(c([N+](=O)[O-])c2)Oc2cc1cc(O)c2OC.Cl (stereo in doubt; 2e) |  |  |  |  |  | 8 | >128 | 8 | 16
CCN(CC)CCS(=O)(=O)[C@@H]1CCN2C(=O)c3coc(n3)CC(=O)C[C@H](O)/C=C(C)/C=C/CNC(=O)/C=C/[C@@H](C)[C@@H](C(C)C)OC(=O)[C@@H]12.CC[C@H]1NC(=O)[C@@H](NC(=O)c2ncccc2O)[C@@H](C)OC(=O)[C@H](c2ccccc2)NC(=O)[C@@H]2CC(=O)[C@H](CS[C@@H]3CN4CCC3CC4)CN2C(=O)[C@H](Cc2ccc(N(C)C)cc2)N(C)C(=O)[C@@H]2CCCN2C1=O [QUINUPRISTIN/DALFOPRISTIN] ({Picolinoyl(3-OH)}-T[dAbu]P[NMePhe(4-NMe2)][X1][Phg]; ester 1-C) | 1 | 4 | 4 | 8 | 4 |  |  |  | 
CN[C@H](CC(C)C)C(=O)N[C@H]1C(=O)N[C@@H](CC(N)=O)C(=O)N[C@H]2C(=O)N[C@H]3C(=O)N[C@H](C(=O)N[C@H](C(=O)O)c4cc(O)cc(O)c4-c4cc3ccc4O)[C@H](O)c3ccc(c(Cl)c3)Oc3cc2cc(c3O[C@@H]2O[C@H](CO)[C@@H](O)[C@H](O)[C@H]2O[C@H]2C[C@](C)(N)[C@H](O)[C@H](C)O2)Oc2ccc(cc2Cl)[C@H]1O [VANCOMYCIN] |  | 1 (≈ 0.69 µM) |  | > 128 | > 128 |  |  |  | 

Reference: ChEMBL document CHEMBL1144297, “Design and synthesis of macrocycles active against vancomycin-resistant enterococci (VRE): the interplay between d-Ala-d-Lac binding and hydrophobic effect” (2005)
